# Insulin prom act: TRM-6 insulin promoter activation. TRM-6 cells (human fetal islet line), insulin promoter eGFP reporter, imaging; plate-scaled: unstimulated 0, stimulated control 100. activation, % at 2 µM. 0.81% of 130,000 active;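 active = activation at 2 µM above a set limit, confirmed on inspection of the cell images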;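 also: share of cells whose green reporter signal exceeds an intensity cutoff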
#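 Assay system: TRM-6 insulin promoter–eGFP reporter cells / Input: 1,000 cells per well / Medium: Low-glucose (5.5 mM) medium with tamoxifen / Also added: tamoxifen inducer, 0.75 µM, in seeding medium / Timing: overnight tamoxifen, then two-day compound incubation at 37 °C / Signal: automated fluorescence imaging of paraformaldehyde-fixed, Hoechst-counterstained cells, green channel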
# Active calls of the source: *; + = active, no number. The full list was thinned out, with hits kept by preference.
SMILES,Insulin prom act
Cc1cc(C)n(CC(O)Cn2c3ccc(Br)cc3c3cc(Br)ccc32)c(=O)n1 (configuration not stated),77.1*
COc1ccc(NC(=O)COC(=O)C23CC4CC(CC(Cl)(C4)C2)C3)c(OC)c1,8.3
Cn1nnnc1SCC(=O)N1c2ccccc2Sc2ccccc21,-9.1
Cc1nn(C)cc1C(C(=O)NC1CCCCC1)N(C(=O)c1cnccn1)c1ccc(Oc2ccccc2)cc1 (configuration not stated),0.0
Cc1ccc(NC(=O)c2noc3c2CC(C(C)(C)C)CC3)cc1 (configuration not stated),-8.3
O=C(Nc1nnc(CCN2CCOCC2)s1)c1ccccc1,9.4
CCOc1ccc(NC(=O)C2CCCN(C(=O)NCc3ccccc3)C2)cc1 (configuration not stated),493.3*
CCN1/C(=C/C=C/C=C/c2sc3ccccc3[n+]2CC)Sc2ccccc21,354.5*
Cn1c(N)c(C(=O)COC(=O)c2ccc(Cl)nc2)c(=O)n(C)c1=O,-7.1
C=CCN1C(=O)/C(=C\c2ccc(OC(=O)c3ccco3)c(OC)c2)SC1=S,111.1
COc1ccc(Nc2nc(C)cc(=O)[nH]2)cc1,0.0
Cc1ccc(/C=C/C(=O)NCc2ccccn2)o1,-65.5
CC(=O)c1c(C(C)=O)c(C)n(-c2ccc(O)cc2)c1C,-8.1
CC1(C)CC(=O)c2sc(NS(=O)(=O)Cc3ccccc3)nc2C1,2.7
Cc1cc(C)n(Cc2ccc(NC(=O)c3ccc(COc4ccccc4Br)cc3)cc2)n1,0.0
CSc1ccc(/C=N/NC(=O)c2ccc(O)cc2)cc1,-6.1
O=C(NCc1ccc(F)cc1)c1ccc(N2CCc3ccccc32)c([N+](=O)[O-])c1,2.7
CCc1nnc(NC(=O)CSc2nnc(Cc3ccccc3)n2-c2ccccc2)s1,-81.8
CCOc1ccc(-c2cc(C(=O)OC)[nH]n2)cc1,0.0
Cc1cccc(-c2c3c(=O)n(C)c(=O)n(C)c3cn2C2CCCCC2)c1,5.7
COc1ccc(NC(=S)NCCSc2ccc(Cl)cc2)c(OC)c1,-8.7
COc1ccc(-c2nnc(SCC(=O)c3ccc[nH]3)n2-c2ccccc2)cc1,0.0
CC(C)CN1CN(S(=O)(=O)c2cccs2)c2nc3ccccc3nc21,0.0
CCN(CC)CCn1c(OC)cc(=O)[nH]c1=O,500.0*
CCOP(=O)(OCC)C(C#N)=C1SCN(c2ccc(Cl)cc2)CS1,-2.6
SMILES,Insulin prom act
Cc1ccc(-n2nc(-c3cccs3)cc2C(=O)NCC2CCCO2)c(C)c1 (configuration not stated),9.3
CCOC(=O)C1C(=O)NC(N2CCOCC2)=NC1c1ccco1 (configuration not stated),-4.5
O=C(Nc1ccccc1C(=O)N1CCCC1)C1COc2ccccc2O1 (configuration not stated),-8.3
CCc1c(C)c(C#N)c2nc3ccccc3n2c1N1CCN(c2cc(C)ccn2)CC1,-2.8
Cc1ccccc1-c1nc(Cc2ccc(Cl)cc2)no1,102.9*
CCOc1ccc(CNC(=O)C2CCCN(S(C)(=O)=O)C2)cc1OC (configuration not stated),-6.2
O=C(N/N=C/c1cccc([N+](=O)[O-])c1)C1CC(=O)N(c2ccc(Cl)cc2)C1 (configuration not stated),-7.7
CC(=O)c1ccc(N2CCN(S(=O)(=O)c3cccc(S(=O)(=O)N4CCOCC4)c3)CC2)cc1,-3.6
O=S(=O)(c1cccc(S(=O)(=O)N2CCC(N3CCCCC3)CC2)c1)N1CCOCC1,630.8*
Cc1c(NC(=O)c2cc3ccccc3o2)c(=O)n(-c2ccccc2)n1C,-4.7
Cn1c(C(=O)OC(C(=O)NCc2ccco2)c2ccncc2)cc2sccc21 (configuration not stated),633.3*
O=C(CSc1nc2ccccc2[nH]1)N1CCN(S(=O)(=O)c2ccc(Cl)cc2)CC1,96.9*
O=C(NCc1ccccn1)c1c(Cl)cccc1Cl,-7.1
C=CCSc1nn2c(=O)c3ccccc3nc2s1,130.0*
Cc1cc(NC(=O)CSc2nc(-c3ccccc3)cs2)no1,103.4
Fc1ccc(-c2csc(N3CCSCC3)n2)cc1,109.1
COc1ccc(CCn2nnc(-c3ccc(NC(C)=O)c(Cl)c3)n2)cc1,0.0
CCN1CCCc2cc(CN(CCN3CCOCC3)C(=S)Nc3ccc(OC)c(OC)c3)ccc21,425.0*
CCOc1ccccc1NC(=O)C1CCN(C(=O)NCc2ccccc2)CC1,-6.7
O=C(Nc1ccc(Cl)cc1)C1CC=CCC1C(=O)OCC(F)(F)C(F)F (configuration not stated),177.8
COc1ccc(S(=O)(=O)Nc2cc3c4c(oc3c3ccccc23)CC(C)(C)CC4=O)cc1,86.8*
CC(Cc1ccccc1)C(=O)NCc1ccncc1 (configuration not stated),-4.8
O=C(NCC1CCCO1)C1c2ccccc2C(=O)N1C1CCCCCCC1 (configuration not stated),0.0
COc1ccccc1CNC(=O)c1c(-c2ccccc2)nn(-c2ccccc2)c1C,3.3
O=C1NN(c2ccc(F)cc2)C(=O)/C1=C\C=C\c1ccco1,3.4
SMILES,Insulin prom act
Cc1ccc(C2=NN(CC(=O)NCc3ccccn3)C(=O)CC2)cc1,4.8
CCCOc1ccc(/C=N/NC(=O)C2CCCN2S(=O)(=O)c2ccc(Cl)cc2)cc1 (configuration not stated),8.1
c1cncc(CNc2nc(N3CCOCC3)nc(N3CCOCC3)n2)c1,2.9
Cc1ccc(-c2nc(CN3CCCCC3)cc(CN3CCCCC3)c2O)cc1,7.1
CCOC(=O)/N=C(/NC(=O)Nc1ccc(C(=O)OCC)cc1)OC,-7.9
CC(NC(=O)c1cccc(C(F)(F)F)c1)C1CCCO1 (configuration not stated),109.5
COc1cc(/C=N/OCC(=O)Nc2cc(C)on2)ccc1OCc1ccccc1,-3.7
Cc1ccc(-n2ncc3c(SCc4ccccc4)ncnc32)cc1,8.8
Cc1sc(NC(=O)/C=C/c2ccco2)c(C(=O)OC(C)C)c1C,8.8
CCOc1[nH]n(-c2ccc(Cl)cc2)c(=O)c1C=Nc1ccc(OC)cc1,-3.8
O=C(Nc1nc(SCc2ccc(F)cc2)ns1)c1ccco1,93.6
O=C(c1cccnc1)N1CCN(C(=O)c2cccs2)CC1,456.3*
CN(C)CCCNC(=S)NCCNc1nc2cc3c(cc2cc1C#N)OCO3,-8.3
CCN(CC)S(=O)(=O)c1cccc(-c2nnc(SCC(=O)NC3CCCCCCC3)n2N)c1,-3.6
CCOc1cc(/C=C(/C#N)c2ccc(F)cc2)ccc1OCc1ccc(C(=O)O)o1,226.1
Cc1cc2cc(NC(=O)c3ccco3)ccc2[nH]1,0.0
Nc1c(C(=O)Nc2ccc(S(=O)(=O)N3CCCC3)cc2)sc2nc3cc4c(cc3cc12)CCC4,181.8
COc1cc(C(=O)NCc2ccc3[nH]c(C)cc3c2)cc(OC)c1OC,-5.6
CCOC(=O)CC(=O)CSc1ncnc2c1cnn2-c1ccccc1,-100.0
O=C(N/N=C/c1ccccc1C(=O)O)C(=O)N1CCCCC1,-7.0
CC(Sc1nc2cc([N+](=O)[O-])ccc2n1-c1cccc(C(F)(F)F)c1)C(=O)NC(N)=O (configuration not stated),0.0
Cc1cc(C)cc(Nc2c(F)c(F)c(F)c(F)c2C(=O)O)c1,8.3
CCn1c(CC(=O)Nc2ccc(C)c(Cl)c2)nnc1SCC(=O)Nc1nc(C)cs1,450.0*
Cc1ccc(S(=O)(=O)N2CCN(C(=O)CN3CCOCC3)C2C(C)C)cc1 (configuration not stated),500.0*
COc1ccc(S(=O)(=O)N2CCCC(C(=O)Nc3cccnc3)C2)cc1Cl (configuration not stated),-7.7

# Bioassay records as filed in PubChem.
